High-throughput results from PubChem BioAssay.
Vif inh – inhibitors of HIV Vif; HEK293T cells, Vif self-association by quenched fluorescence, imaging, 24 h; 340,000 tested, 0.35% active; inhibition, % at 7.49 µM; AID 602346; in the data active = inhibition above about 50%, passing the limit was not always enough; inconclusive = no clear call, values can overlap the other calls; inactive = below about 31%
MsrA act – activates bovine MsrA enzyme | purified bovine MsrA, absorbance read-out | 360,000 tested, 0.3% active | activation, % at 10.6 µM; in the data active = activation above about 7.5%
aDG glyco act – alpha-DG glycosylation activation. Pro5-aDG cells, alpha-DG glycosylation AlphaScreen (IIH6); 0% Pro5, 100% B10-LARGE cell signal. activation, % at 10 µM. 360,000 tested, 0.22% active. AID 624168;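 active = activation of at least 8% versus controls, or a plate z-score of at least 8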;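 also: Pro5 are CHO cells carrying HIG-tagged alpha-DG that lacks glycosylation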
N-glyco inh – N-linked glycosylation inhibition. D54 ERlucT glycosylation luciferase reporter, 24 h; percent of 100 nM tunicamycin response. reporter increase, % at 12.5 µM. 360,000 tested, 0.23% active. AID 588692;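 active = mean luciferase reporter signal, scaled so untreated is 0 and the glycosylation-blocking control 100, at or above a set limit in every replicate; inconclusive = mean reaches the limit but not every replicate does; inactive = mean below the limit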;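 also: luciferase carries N-glycosylation sites so blocking glycosylation raises the light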
UCH37 DUB inh – blocks the human deubiquitinase UCH37; AID 588478; 330,000 tested, 0.33% active; Q9Y5K5; purified proteasome/UCH37, Ub-AMC cleavage fluorescence; inhibition, % (concentration not given with the values);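 active = mean inhibition over replicate wells above about 20%, limit read from the data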
Target sequence (Q9Y5K5 whole entry, looked up): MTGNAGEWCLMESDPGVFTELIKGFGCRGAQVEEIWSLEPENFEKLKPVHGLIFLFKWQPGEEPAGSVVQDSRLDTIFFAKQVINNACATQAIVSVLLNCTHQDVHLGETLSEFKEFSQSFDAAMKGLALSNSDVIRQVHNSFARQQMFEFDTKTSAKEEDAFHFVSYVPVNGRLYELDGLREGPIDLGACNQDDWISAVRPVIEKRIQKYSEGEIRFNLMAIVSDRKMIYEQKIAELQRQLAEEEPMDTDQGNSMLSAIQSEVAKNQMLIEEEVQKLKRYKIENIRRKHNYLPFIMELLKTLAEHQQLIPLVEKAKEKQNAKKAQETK
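Signal – fluorescence, ex 355 nm, em 460 nm · System – Proteasome-bound UCH37 · Input – 0.15 nM proteasome as dispensed · Timing – 30 min preincubation with enzyme, 25 min cleavage at room temperature · Read-out basis – percent inhibition of cleavage signal versus uninhibited and no-proteasome wells · Medium – Tris-HCl pH 7.4 with ATP-MgCl2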
MsrA inh – inhibitors of bovine MsrA. inhibition, % at 15.5 µM. purified bovine MsrA, absorbance read-out. 360,000 tested, 0.75% active. AID 651718; in the data active = inhibition above about 4.5%
MsrA act confirm – confirmation of bovine methionine sulfoxide reductase A activators; AID 602270; 1,000 tested, 12% active; purified bovine MsrA, absorbance read-out; shares compounds with MsrA act; activation, % at 10.6 µM; in the data active = activation above about 4%;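 also: enzyme coupled to thioredoxin and thioredoxin reductase with NADPH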
Large screens that a line does not name were inactive (follow-up assays come after a bar, where shown). Most compounds without a hit are left out; they make up all but 1.9% or so of the library.

COC(=O)CNC(=O)COC(=O)/C=C/c1cccs1	none (no result: Vif inh)
CCSc1nncn1N=Cc1ccc(OC)c(OC)c1	none (no result: Vif inh, MsrA act, aDG glyco act, N-glyco inh, MsrA inh)
OC(c1ccc(F)c(F)c1)c1nc(-c2ccc3ccccc3c2)cs1 (configuration not stated)	MsrA act 9.2 (no result: UCH37 DUB inh) | MsrA act confirm inactive
Cc1ccc(NC(=O)COC(=O)c2cc(Cl)ccc2[N+](=O)[O-])cc1	none
Cc1[nH]n(-c2ccccc2)c(=O)c1N=Nc1ccccc1C(=O)N1CCOCC1	none
CN(Cc1ccccc1)C(=O)c1csc([C@H]2C[C@H](O)[C@@H](CO)O2)n1	none (no result: UCH37 DUB inh)
O=C(CCN1C(=O)COc2ccccc21)N1CCN(c2ccccn2)CC1	MsrA act 21 | MsrA act confirm inactive
Cc1nnc(N/N=C/c2ccc([N+](=O)[O-])cc2)n1N	MsrA act 21 (no result: UCH37 DUB inh) | MsrA act confirm inactive
Cc1cc(C(=O)NN=Cc2c[nH]c3ccccc23)c(C)o1	none (no result: Vif inh, MsrA act, aDG glyco act, N-glyco inh, MsrA inh)
Cc1nn(C)c(C)c1C=NNC(=O)C(C)(C)Oc1ccc(Cl)cc1	none (no result: Vif inh, MsrA act, aDG glyco act, N-glyco inh, MsrA inh)
CN(C)c1ccc2nc3ccc(=[N+](C)C)cc-3sc2c1	MsrA act 23, aDG glyco act 47, MsrA inh 8.2 | MsrA act confirm 7.9
CC(CCN1CCc2nc(-c3ccccc3)c(-c3ccccc3)cc2C1)=NO[C@@H](C)c1cc(-c2c(C)cc(C)cc2C)no1	none (no result: Vif inh, MsrA act, aDG glyco act, N-glyco inh, MsrA inh)
COc1ccc(C(C)(O)c2nc(-c3cccc(C(F)(F)F)c3)cs2)cc1 (configuration not stated)	MsrA act 9.8 (no result: UCH37 DUB inh) | MsrA act confirm inactive
N/C(=N\C(=S)Nc1ccc2c(c1)OCO2)c1ccccc1	none (no result: UCH37 DUB inh)
CCCCOc1ccccc1C1NC(=O)NC(C)=C1C(=O)OCc1ccco1 (configuration not stated)	MsrA act 8.9 | MsrA act confirm inactive
Cc1ccc(S(=O)(=O)N2CCC(C(=O)NCCCOC(C)C)CC2)cc1	MsrA act 7.7 | MsrA act confirm inactive
C=C(C)C1Cc2c(C)nn(-c3cccc4ccccc34)c2C1 (configuration not stated)	MsrA act 8.0 | MsrA act confirm inactive
Cn1nc(C(=O)OCC(=O)Nc2cc(Cl)ccc2C#N)c2ccccc2c1=O	MsrA act 10 | MsrA act confirm inactive
O=C(Cn1c(=O)oc2ccccc21)Nc1n[nH]c(=S)s1	MsrA act 7.9 | MsrA act confirm 5.5
CCN1CCN(c2nc3c(c(=O)[nH]c(=O)n3C)n2CCSc2nc3ccccc3s2)CC1	none
COC(=O)c1ccc(C(C(=O)NC2CCCCC2)N(C(=O)Cc2cccs2)C2CC2)cc1 (configuration not stated)	MsrA act 7.9 | MsrA act confirm inactive
CN(C)N=C/C=C1\CC/C(=C\c2ccc(F)c(F)c2)C1=O	none (no result: Vif inh, MsrA act, aDG glyco act, N-glyco inh, MsrA inh)
Cc1ccc(S(=O)(=O)NC2c3cccc4cccc(c34)C2Sc2nncn2C)cc1 (configuration not stated)	MsrA act 15 | MsrA act confirm inactive
COc1cc(NC(=O)CSCc2ccccc2)c(C(=O)O)cc1OC	MsrA act 10.0 | MsrA act confirm inactive
CC(C)N(C#N)c1nc(N2CCOCC2)nc(N2CCOCC2)n1	MsrA act 17 | MsrA act confirm inactive
COc1ccc2ccccc2c1C=NN1C(=O)CSC1=S	none (no result: Vif inh, MsrA act, aDG glyco act, N-glyco inh, MsrA inh)
CC(C(=O)O)N1C(=O)/C(=C/c2cccn2C)SC1=S (configuration not stated)	none
O=C(Cn1ncc2c1-c1ccccc1OC2)N(Cc1ccco1)C1CCCCC1	MsrA act 7.7 | MsrA act confirm inactive
S=c1[nH]c2cc(Cl)ccc2s1	MsrA act 12 | MsrA act confirm 4.8
COc1ccc(NC(=O)ON=Cc2ccc(N(C)C)cc2)cc1	none (no result: Vif inh, MsrA act, aDG glyco act, N-glyco inh, MsrA inh)
O=C(CC(c1ccccc1)c1cc(Cl)ccc1O)N1CCOCC1 (configuration not stated)	MsrA act 9.8 | MsrA act confirm inactive
CCOc1ccc2c(c1)C(C)=CC(C)(C)N2S(=O)(=O)c1ccc(NC(C)=O)cc1	MsrA act 8.2 | MsrA act confirm inactive
Fc1ccccc1Cn1nnc(-c2ccc3c(c2)OCO3)n1	none
O=S(=O)(N=C(NS(=O)(=O)c1ccccc1)c1ccccc1)c1ccccc1	none (no result: Vif inh, MsrA act, aDG glyco act, N-glyco inh, MsrA inh)
COC(=O)Cc1[nH]n(-c2nc3ccccc3s2)c(=O)c1C(C)=Nc1ccc(Cl)cc1	MsrA act 8.2 | MsrA act confirm inactive
CCC(C)C(C)=NNC(=O)CSc1nc2ccccc2[nH]1 (configuration not stated)	none (no result: Vif inh, MsrA act, aDG glyco act, N-glyco inh, MsrA inh)
COC(=O)c1ccc(OCCOc2ccccc2)cc1	none
CC(C)(CCl)C(=O)Nc1ccc(C(F)(F)F)cc1	none
